Compound activity (PubChem BioAssay)
E-sel inducer: E-selectin induction on HUVECs | P16581 | AID 686992 | hit rate 0.37% among 260,000 | activation, % at 7.58 µM | HUVEC E-selectin immunofluorescence imaging; normalized: neutral wells 0, TNF-alpha wells 100;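 active = mean E-selectin-positive cell signal at least 10% of the positive control, reached in at least 60% of replicates, without over 20% cell loss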
Target sequence (P16581 whole entry, looked up): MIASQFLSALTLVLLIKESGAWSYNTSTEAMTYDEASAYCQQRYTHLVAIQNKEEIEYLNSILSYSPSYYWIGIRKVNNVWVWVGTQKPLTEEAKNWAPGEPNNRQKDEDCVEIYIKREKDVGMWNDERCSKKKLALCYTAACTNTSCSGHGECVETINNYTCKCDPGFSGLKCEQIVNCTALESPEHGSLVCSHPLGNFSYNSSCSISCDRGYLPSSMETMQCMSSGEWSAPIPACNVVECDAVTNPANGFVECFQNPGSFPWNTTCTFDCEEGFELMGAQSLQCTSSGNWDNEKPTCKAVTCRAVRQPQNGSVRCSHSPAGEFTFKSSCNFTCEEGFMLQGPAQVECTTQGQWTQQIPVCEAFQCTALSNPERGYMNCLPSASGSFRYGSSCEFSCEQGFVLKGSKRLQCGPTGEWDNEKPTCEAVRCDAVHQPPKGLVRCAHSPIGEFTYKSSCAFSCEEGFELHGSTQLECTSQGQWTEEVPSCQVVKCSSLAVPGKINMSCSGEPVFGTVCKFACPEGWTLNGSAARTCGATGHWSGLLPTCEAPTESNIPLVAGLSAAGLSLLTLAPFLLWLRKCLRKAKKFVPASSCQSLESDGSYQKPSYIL
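Read-out basis: % PE-positive cells; Test system: HUVEC primary endothelial cells; Technique: immunofluorescence imaging; Dosing: single-point compound dose.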
F508del corr: correctors of CFTR F508del function in bronchial epithelial cells; CFBE cells, YFP halide quenching; stimulated with forskolin plus potentiator P3; % fluorescence drop versus neutral controls; activity (quench increase), % at 7.58 µM; hit rate 0.36% among 350,000; AID 720511;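 active = mean added fluorescence quench of at least 8% versus neutral control, with both replicates also reaching 8%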;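 note: cells transiently co-express mutant CFTR-F508del with the halide-sensitive YFP; corrector assay measuring rescue of mutant channel to the surface after 24 h compound exposure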
FGF22 binding: FGF22 (human) thermal shift binding. hit rate 1.5% among 340,000. recombinant FGF22 thermal shift, SYPRO orange fluorescence; percent of sucrose octasulfate shift, DMSO zero. activity (Tm shift, normalised), % at 9.99 µM. Q9HCT0;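 active = mean Tm shift, scaled 0 neutral to 100 positive control, at about 1.3% or above, every replicate too, limit read from the data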
Env fusion inh: blocks HIV Env-driven cell-cell fusion. HeLa-JRFL Env/CEM21 cell fusion, luciferase. inhibition, % at 12.3 µM. hit rate 1.1% among 360,000;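 active = mean replicate inhibition score of at least 50 and every replicate individually at or above 50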
S100A4 MyoIIA: blocks human S100A4 binding to myosin IIA peptide; S100A4/TAMRA-MyoIIA peptide fluorescence polarization; inhibition, % at 10.7 µM; hit rate 0.14% among 360,000; AID 652163;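 active = mean inhibition of at least 70% across replicates, with every replicate also reaching that level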
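Test system – S100A4 monomer (human) · Compound – single-point compound testing · Schedule – 5 min incubation before reading · Probe or stimulus – TAMRA-labelled myosin IIA heavy-chain peptide probe, 5 nM · Benchmarks – neutral control DMSO, positive control TFP · Medium – Calcium-containing HEPES buffer, pH 7.2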
Numbers stand for hits; - = inactive; ? = inconclusive; . = no result shown; [ ] = remark or other dose. Hits are enriched below; roughly 2.7% of the tested compounds scored in any of these assays.

SMILES	E-sel inducer	F508del corr	FGF22 binding	Env fusion inh	S100A4 MyoIIA
Cc1cc(OC(=O)c2c(C)cc(OC(=O)c3c(C)cc(O)cc3O)cc2O)cc(O)c1C(=O)O	.	-	1.9	.	-
Cc1ccc(NS(=O)(=O)c2cc(C(=O)N(C)C3CCN(C)CC3)ccc2Cl)cc1Cl	-	-	-	75	-
On1nnc2ccc(C(F)(F)F)cc21	-	-	43	-	-
Clc1ccc(CSc2nncn2-c2ccc3c(c2)OCCO3)cc1	.	11	-	-	-
CCOC(=O)C1CCN(C(=O)Cc2ccccc2OC)CC1	.	-	56	-	-
O=C1NC(CCc2ccccc2)C(=O)N1CCOc1cccc(Br)c1 (configuration not stated)	.	-	43	-	-
CCCCn1c(N)c(N(CC(C)C)C(=O)c2ccc(S(=O)(=O)N(CC)c3ccccc3)cc2)c(=O)[nH]c1=O	-	-	-	101.7	-
Cc1c(C)c2c(OCC(=O)N3CCC(O)CC3)cc3c(c2oc1=O)CCC(C)(C)O3	.	9.2	-	.	-
C[C@@H]1CN([C@H](C)CO)C(=O)Cc2cc(NC(=O)CCN3CCOCC3)ccc2O[C@H]1CN(C)S(C)(=O)=O	331.7	-	-	-	-
COc1ccc(S(=O)(=O)N(C)C[C@@H]2OCCCC[C@@H](C)Oc3ccc(NC(=O)CCCN(C)C)cc3C(=O)N([C@H](C)CO)C[C@H]2C)cc1	-	-	-	-	-
CC(NC(=O)c1ccccc1NC(=O)CN1CCN(c2ccccc2O)CC1)c1ccccc1 (configuration not stated)	.	-	-	-	-
Cc1ccc(S(=O)(=O)N2CCOCC2)cc1C(=O)OCC(=O)NCc1ccc2c(c1)OCO2	-	-	-	-	-
COc1cccc(S(=O)(=O)Nc2ccc3c(c2)C(=O)N(C)C[C@@H](OC)[C@H](C)CN(C(=O)Cc2cccnc2)[C@@H](C)CO3)c1	-	-	-	.	-
O=C(Nc1ccc(F)cc1)N1CCCCN2[C@H](CO)[C@H](c3ccc(-c4cccc(F)c4)cc3)[C@H]2C1	-	-	-	.	-
C[C@@H]1CN([C@@H](C)CO)C(=O)Cc2cc(NC(=O)Nc3cccc4ccccc34)ccc2O[C@H]1CN(C)S(=O)(=O)c1ccccc1	-	-	-	-	-
C[C@H]1CN([C@@H](C)CO)C(=O)c2cc(NC(=O)CCN3CCOCC3)ccc2O[C@@H]1CN(C)Cc1ccncc1	361.7	-	-	-	-
O=C(CSc1nc2ccccc2n1-c1ccccc1)Nc1ncc(Cl)cc1Cl	-	8.7	-	-	-
CCCC#Cc1ccc2c(c1)O[C@H](CN(C)S(=O)(=O)c1cccc(F)c1)[C@@H](C)CN([C@@H](C)CO)S2(=O)=O	-	-	-	-	-
C[C@@H]1CN([C@@H](C)CO)C(=O)c2cccc(NC(=O)c3ccncc3)c2O[C@@H]1CN(C)S(=O)(=O)c1ccccc1	-	-	-	-	-
O=C(NC(Cc1c[nH]c2ccccc12)C(=O)O)c1ccccc1 (configuration not stated)	.	.	.	-	.
O=C(C[C@@H]1C[C@H]2c3cc(NC(=O)C4CCOCC4)ccc3O[C@H]2[C@H](CO)O1)NC1CCCCC1	-	-	.	-	-
C[C@H](CO)N1C[C@H](C)[C@H](CN(C)Cc2ccc(C(F)(F)F)cc2)Oc2c(NS(C)(=O)=O)cccc2C1=O	-	-	-	-	-
CNC[C@H](O)c1cccc(O)c1	-	-	-	-	-
O=C(CN1C(=O)C(=O)c2ccccc21)OCN1C(=O)c2ccccc2C1=O	.	-	43	-	-
CCOc1ccccc1NC(=O)C(NCC1(N2CCCCC2)CCCCC1)c1ccccc1 (configuration not stated)	-	-	44	-	-
SMILES	E-sel inducer	F508del corr	FGF22 binding	Env fusion inh	S100A4 MyoIIA
O=C(NCC1CCCO1)C(=O)N/N=C/c1ccccc1C(=O)O (configuration not stated)	-	-	43.1	-	-
Cc1nn(CCS(=O)(=O)c2ccc(Cl)cc2)c(C)c1Br	78	-	-	-	-
CCC(=O)N(C)C[C@@H]1Oc2cc(C#Cc3ccccc3)ccc2S(=O)(=O)N([C@H](C)CO)C[C@H]1C	-	-	-	66[16.7 µM]	-
C[C@@H]1CN([C@@H](C)CO)C(=O)c2cc(C#Cc3ccccc3F)cnc2O[C@H]1CN(C)C(=O)C1CCCCC1	-	-	-	-	-
O=C(Cc1ccc(Cl)cc1)OCC(=O)c1ccc[nH]1	-	23	-	.	-
CCN(C(=O)COC(=O)c1ccccc1OCc1ccc(Cl)cc1)C1CCS(=O)(=O)C1 (configuration not stated)	-	-	43	-	-
CC(C)CC(NC(=O)CC12CC3CC(CC(C3)C1)C2)C(=O)NC1=NCCS1 (configuration not stated)	.	-	42.9	-	-
O=C(C[C@@H]1C[C@H]2c3cc(NC(=O)C4CCC4)ccc3O[C@H]2[C@H](CO)O1)NC1CCCCC1	-	-	-	-	-
COc1cccc(/C=C2/NC(=O)NC2=O)c1OCC(=O)Nc1ccccc1	-	-	43	-	-
C[C@@H]1CN([C@H](C)CO)C(=O)c2cccc(NS(=O)(=O)c3ccc(F)cc3)c2O[C@@H]1CN(C)S(=O)(=O)c1cccs1	36	-	-	.	-
COC(=O)CSc1nc(N)nc(C)c1Cl	.	-	-	-	-
CCN(CC)P(=O)(Nc1ccc(Br)cc1)c1c(C)nn(CCC#N)c1NC(=O)c1ccc(Cl)cc1 (configuration not stated)	50	-	-	-	-
CCNC(=O)C[C@@H]1CC[C@H]2[C@@H](COC[C@H](O)CN2C(=O)Nc2cccc(OC)c2)O1	-	-	-	.	.
CO[C@@H]1CN(C)C(=O)c2ccc(NC(=O)c3ccc(F)cc3)cc2OC[C@H](C)N(C(=O)CN(C)C)C[C@H]1C	-	-	-	-	-
CCc1nc(C)cn1S(=O)(=O)c1ccc2c(c1)OCCO2	-	8.9	-	.	-
CCCNC(=O)N1C[C@H](O)COC[C@@H]2O[C@H](CC(=O)N[C@H]3CCN(Cc4ccccc4)C3)CC[C@H]21	-	-	-	-	87
C[C@@H]1CN([C@@H](C)CO)S(=O)(=O)c2ccc(C#C[C@@H](C)O)cc2O[C@@H]1CN(C)C(=O)C1CC1	-	-	-	-	-
COCC(=O)N(C)C[C@H]1N[C@@](C)(C(=O)OC)[C@H]2C(=O)N(Cc3ccccc3)C(=O)[C@@H]12	-	-	43	-	-
O=C(Cc1ccncc1)NCC[C@@H]1CC[C@H](NC(=O)C2CC2)[C@H](CO)O1	-	-	-	?	-
COc1cccc(N(CC(=O)NCC2CCCO2)C(=O)CNS(=O)(=O)c2ccccc2)c1 (configuration not stated)	-	-	43.6	-	-
C[C@H]1CN([C@@H](C)CO)S(=O)(=O)c2ccc(/C=C/c3ccccc3)cc2O[C@@H]1CN(C)C(=O)Nc1cc(F)ccc1F	-	-	.	-	.
COc1cc([N+](=O)[O-])ccc1NC(=O)NCc1ccco1	.	-	43.9	-	-
O=C(CCN1CCN(Cc2ccccc2)CC1)Nc1ccc(OCc2ccccc2)cc1	.	.	.	59	.
